Results from ChEMBL document CHEMBL4052596, “Dioncophyllines C2, D2, and F and Related Naphthylisoquinoline Alkaloids from the Congolese Liana Ancistrocladus ileboensis with Potent Activities against Plasmodium falciparum and against Multiple Myeloma and Leukemia Cell Lines” (J Nat Prod, 2017).

Experiments:
[1] = Induction of apoptosis in human INA-6 cells after 3 days by V-FITC/ propidium iodide staining-based flow cytometric analysis; format: functional, cell-based
In short: (§1)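 INA-6 multiple myeloma cells, or mononuclear cells from the peripheral blood of healthy donors, exposed to a range of concentrations for 3 d, with melphalan as reference. Cells stained 10 min with annexin V-FITC and PI in HEPES binding buffer pH 7.4 (140 mM NaCl, 2.5 mM CaCl2), then analysed by flow cytometry. The annexin/PI double-negative fraction counted as viable, and EC50 derived from dose-response curves.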

PBMC = test: Induction of apoptosis in human PBMC after 3 days by V-FITC/ propidium iodide staining-based flow cytometric analysis; format: cell-based; conditions: 72 h; in short: as §1
[2] = system: Trypanosoma brucei rhodesiense; test: Antiprotozoal activity against patient derived Trypanosoma brucei rhodesiense STIB 900 bloodstream form after 72 hrs by Alamar Blue assay; format: functional; conditions: STIB 900, 72 h
In short: (§2)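 In vitro tests against P. falciparum NF54, T. cruzi, T. b. rhodesiense and L. donovani, with cytotoxicity on rat skeletal myoblast L6 host cells.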

L6 = test: Cytotoxicity against rat L6 cells after 72 hrs by Alamar Blue assay; format: cell-based; conditions: L6, 72 h; in short: as §2
Leishmania donovani = test: Antiprotozoal activity against amastigote form of Leishmania donovani MHOM/ET/67/L82 after 72 hrs by Alamar Blue assay; format: functional; conditions: MHOM/ET/67/L82, 72 h; in short: as §2
Trypanosoma cruzi = test: Antiprotozoal activity against trypomastigote stage of Trypanosoma cruzi Tulahuen C2C4 infected in rat L6 cells using preincubated for 96 hrs by CPRG/Nonidet-based inverted microscopy; format: functional, cell-based; in short: as §2
Plasmodium falciparum [3] = test: Antiprotozoal activity against erythrocytic stage of Plasmodium falciparum NF54 after 48 hrs by [3H]- hypoxanthine incorporation assay; format: functional; in short: as §2
[4] = Selectivity index, ratio of IC50 for rat L6 cells to IC50 for erythrocytic stage of Plasmodium falciparum NF54; format: toxicity; conditions: read-out: Ratio IC50
In short: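 Ratio of the L6 cell IC50 to the P. falciparum IC50. Each IC50 is the mean of two independent assays.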

[5] = Selectivity index, ratio of IC50 for rat L6 cells to IC50 for erythrocytic stage of chloroquine and pyrimethamine resistant Plasmodium falciparum K1; format: toxicity; conditions: read-out: Ratio IC50
In short: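 Selectivity index: IC50 toward rat skeletal myoblast L6 cells (in vitro cytotoxicity, previously published method) divided by IC50 against P. falciparum K1; each IC50 is the mean of two independent assays.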

Plasmodium falciparum [6] = test: Antiprotozoal activity against erythrocytic stage of chloroquine and pyrimethamine resistant Plasmodium falciparum K1 after 48 hrs by [3H]- hypoxanthine incorporation assay; format: functional
ADR5000 cell line = test: Growth inhibition of human multi-drug resistant CEM/ADR5000 cells by resazurin assay; format: functional, cell-based
In short: (§3)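 CCRF-CEM cells and the P-glycoprotein-overexpressing multidrug-resistant subline CEM/ADR5000 treated over a range of concentrations, with doxorubicin as positive control and DMSO (under 1.0%) as negative control. Resazurin fluorescence read at ex 544/em 590 nm against untreated cells. IC50 taken from a calibration curve by linear regression. Mean ± SD of three independent experiments, six parallel measurements each.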

CCRF-CEM [7] = test: Growth inhibition of human CCRF-CEM cells at 10 uM by resazurin assay relative to control; format: functional; conditions: read-out: GI
In short: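 Drug-sensitive CCRF-CEM leukemia cells treated at a single concentration of 10 μM, with doxorubicin as reference and DMSO vehicle (under 1.0%) as negative control. Viability read by resazurin fluorescence (ex 544, em 590 nm) relative to untreated cells. Three independent experiments, six parallel measurements each.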

CCRF-CEM [8] = test: Growth inhibition of human CCRF-CEM cells by resazurin assay; format: functional, cell-based; in short: as §3
[9] = Resistance index, ratio of IC50 for human CEM/ADR5000 cells to IC50 for human CCRF-CEM cells; format: functional
In short: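 Degree of resistance is the IC50 for CEM/ADR5000 divided by the IC50 for CCRF-CEM. Both come from resazurin viability dose-response curves over three independent experiments.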

SMILES | EC50 ([1]; Homo sapiens, INA-6, 72 h) | IC50 [2] | IC50 (L6) | IC50 (Leishmania donovani) | IC50 (Trypanosoma cruzi) | IC50 (Plasmodium falciparum [3]) | selectivity ratio [4] | other results
COc1cc(C)c(-c2ccc(O)c3c2C[C@@H](C)N[C@@H]3C)c2cccc(O)c12 [DIONCOPHYLLINE C] | 7.5 µM | – | – | – | – | – | – | EC50 (PBMC): 9 µM
COc1cccc2c(-c3ccc4c(c3O)[C@@H](C)N[C@H](C)C4)c(C)cc(O)c12 (stereo in doubt; P-11) | – | – | – | – | – | – | – | EC50 ([1]; ina-6): 2.7 µM
COc1ccc(-c2ccc3c(c2O)[C@@H](C)N(C)[C@H](C)C3)c2cc(C)cc(OC)c12 | 32 µM | 13.7 µM | 62.8 µM | 136 µM | 55 µM | 0.107 µM | 586 | –
COc1ccc(-c2ccc(O)c3c2C[C@@H](C)N[C@H]3C)c2cc(C)cc(OC)c12 | 21 µM | 0.585 µM | 14.5 µM | 107 µM | 14.6 µM | 0.09 µM | 161 | selectivity ratio [5]: 323; IC50 (Plasmodium falciparum [6]): 0.045 µM; EC50 (PBMC): 16 µM
N[C@@H](Cc1ccc(N(CCCl)CCCl)cc1)C(=O)O | 2 µM | – | – | – | – | – | – | –
COc1cc2c(c(O)c1-c1c(C)cc(OC)c3c(OC)cccc13)C(C)=N[C@H](C)C2 | – | 22.7 µM | 34.9 µM | 146 µM | 104 µM | 6.51 µM | 5.4 | –
O=C(Cn1ccnc1[N+](=O)[O-])NCc1ccccc1 [BENZNIDAZOLE] | – | – | – | – | 2.32 µM | – | – | –
COc1cccc2c(-c3ccc4c(c3O)[C@@H](C)N[C@H](C)C4)c(C)cc(O)c12 (stereo in doubt; M-11) | – | – | – | – | – | – | – | EC50 ([1]; ina-6): 16 µM; EC50 (PBMC): 50 µM
COc1cccc2c(-c3ccc4c(c3O)[C@@H](C)N[C@H](C)C4)c(C)cc(OC)c12 [DIONCOPHYLLINE A] | 0.22 µM | – | – | – | – | – | – | IC50 (ADR5000 cell line): 0.52 µM; inhibition of growth at 10 µM (CCRF-CEM [7]): < 50%; IC50 (CCRF-CEM [8]): 0.243 µM; Ratio IC50 [9]: 2.1
COc1cc(C)c(-c2ccc3c(c2O)[C@@H](C)N[C@H](C)C3)c2cccc(O)c12 | 1.5 µM | – | – | – | – | – | – | –
COc1ccc(-c2ccc3c(c2O)[C@@H](C)N[C@H](C)C3)c2cc(C)cc(OC)c12 | 2.6 µM | 8.08 µM | 4.02 µM | > 265 µM | 26.3 µM | 0.228 µM | 17.6 | IC50 (ADR5000 cell line): 5.31 µM; inhibition of growth at 10 µM (CCRF-CEM [7]): < 50%; IC50 (CCRF-CEM [8]): 1.86 µM; Ratio IC50 [9]: 2.9; EC50 (PBMC): 19 µM
COc1cc2c(c(OC)c1-c1c(C)cc(OC)c3c(OC)cccc13)[C@@H](C)N[C@@H](C)C2 | 4.8 µM | 0.313 µM | 30 µM | 25.4 µM | 12.4 µM | 0.726 µM | 41 | –
COc1cccc2c(-c3ccc4c(c3O)[C@@H](C)N(C(C)=O)[C@H](C)C4)c(C)cc(OC)c12 [N-ACETYLDIONCOPHYLLINE A] | 0.8 µM | – | – | – | – | – | – | –
COc1cccc2c(-c3ccc(O)c4c3C[C@@H](C)N[C@H]4C)c(C)cc(OC)c12 | – | 4.83 µM | 43.3 µM | 228 µM | 44.5 µM | 0.702 µM | 61.7 | –
COc1cccc2c1C(=O)c1c(O)c3c(c(O)c1C2=O)C[C@@](O)(C(=O)CO)C[C@@H]3O[C@H]1C[C@H](N)[C@H](O)[C@H](C)O1 [DOXORUBICIN] | – | – | – | – | – | – | – | IC50 (ADR5000 cell line): 30.1 µM; IC50 (CCRF-CEM [8]): 0.017 µM; Ratio IC50 [9]: 1769
